In general, IC50 refers to the point on the concentration scale where inhibition reaches its midpoint. Higher therefore signals weaker potency in that assay.

For this experiment, the target named is GABA-A receptor; anion channel. Put plainly: Concentration to inhibit [3H]flunitrazepam binding to rat cerebral cortical membrane. The method, boiled down:
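Rat cerebral cortex homogenized in 50 mM Tris-HCl pH 7.4, centrifuged 20000g 20 min at 4 °C, washed three times, resuspended in 50 volumes. Triplicate incubations with [3H]flunitrazepam (~1 nM final) at 4 °C for 120 min, ended by GF/B filtration and ice-cold buffer washes. Nonspecific binding defined with 10 μM unlabeled flunitrazepam.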

For `[O-]c1c2c(nn1-c1ccc(Cl)cc1)c1ccccc1c[n+]2Cc1ccccc1`, the IC50 is > 2000 nM.
On to `COc1ccc(-n2nc3c4ccccc4c[n+](Cc4ccccc4)c3c2[O-])cc1`, for which the IC50 was > 2000 nM.
Turning to `[O-]c1c2c(nn1-c1ccccc1)c1ccccc1c[n+]2Cc1ccccc1`, the IC50 is > 2000 nM.
As to `Sc1c2ncc3ccccc3c2nn1-c1ccccc1`, the IC50 is > 2000 nM.
As for `c1ccc2c(c1)cnc1c3ccccc3[nH]c21`, the IC50 was > 2000 nM.
As for `Clc1c2ncc3ccccc3c2nn1-c1ccccc1`, the figure is > 2000 nM; as for `O=c1c2ncc3ccccc3c2[nH]n1-c1ccccc1`, > 2000 nM; as for `COc1ccc(-n2[nH]c3c(ncc4ccccc43)c2=O)cc1`, > 2000 nM.
As to `O=c1c2ncc3ccccc3c2[nH]n1-c1ccc(F)cc1`, the IC50 is > 2000 nM.
`[O-]c1c2c(nn1-c1ccc(F)cc1)c1ccccc1c[n+]2Cc1ccccc1`: the IC50 was > 2000 nM.
For `Oc1c2ncc3ccccc3c2nn1-c1ccc(Cl)cc1`, the IC50 was > 2000 nM.
As for `COc1ccc(-n2nc3c4ccccc4[nH]cc-3c2=O)cc1`, the figure is 0.9 nM.

(Values after ChEMBL document CHEMBL1125292, “Synthesis of novel 2-phenyl-2H-pyrazolo[4,3-c]isoquinolin-3-ols: topological comparisons with analogues of 2-phenyl-2,5-dihydropyrazolo[4,3-c]quinolin-3(3H)-ones at benzodiazepine receptors” (J Med Chem, 1992).)
